The results in this text go back to ChEMBL document CHEMBL4393694, “A multifunctional therapeutic approach: Synthesis, biological evaluation, crystal structure and molecular docking of diversified 1H-pyrazolo[3,4-b]pyridine derivatives against Alzheimer's disease” (Eur J Med Chem, 2019).

Molecules are shown by their SMILES. Activity calls are given as the source filed them. The rule behind the calls is not given here.

Assay [1] deals with Cholinesterase (Equus caballus, UniProt P81908). Nature of the assay: Inhibition of equine serum BuChE using butyrylthiocholine iodide as substrate pretreated for 5 mins followed by substrate addition measured after 5 mins by Ellman's method. The method, boiled down: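 Ellman assay in phosphate buffer pH 8.0. AChE (0.22 U/mL) or BuChE (0.06 U/mL) preincubated 5 min with inhibitor (0.01–100 μM final). DTNB then added, and the reaction started with ATC or BTC (0.075 M solution). IC50 reported as mean ± SD. Selectivity is IC50(BuChE)/IC50(AChE).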
(In general: In Ellman's method for cholinesterases, released thiocholine reacts with DTNB.)

A short description of assay [2]: Selectivity index, ratio of IC50 for equine serum BChE to IC50 for electric eel AChE. In outline: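 Ellman assay in phosphate buffer pH 8.0. AChE (0.22 U/mL) or BuChE (0.06 U/mL) preincubated 5 min with inhibitor (0.01–100 μM final). DTNB then added, and the reaction started with ATC or BTC (0.075 M solution). Absorbance read at 412 nm, 25 °C, 5 min after substrate. IC50 reported as mean ± SD. Selectivity is IC50(BuChE)/IC50(AChE).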

For assay [3], the target named is T1, Amyloid-beta precursor protein (Homo sapiens, UniProt P05067). Nature of the assay: Disaggregation of self-induced amyloid beta (1 to 42) (unknown origin) preformed fibrils measured after 24 hrs by ThT fluorescence assay relative to control. In outline: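 HFIP-pretreated Aβ1-42 taken up in DMSO (5 mM stock), diluted in 50 mM phosphate pH 7.4 (100 μM final). Peptide incubated 48 h at 37 °C, then compound or buffer added and incubated a further 24 h at 37 °C. Samples diluted to 200 μl with 50 mM glycine-NaOH pH 8.0 and read by ThT fluorescence. Peptide-free blanks run in parallel.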

The nature of assay [4]: Antioxidant activity assessed as AAPH-induced radical scavenging activity by measuring trolox equivalents for oxygen radical absorbance capacity measured up to 80 mins by ORAC-FL assay. It is filed as functional. In outline:
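Fluorescein (70 nM final) with test compound at eight concentrations (1–8 μM) in 75 mM phosphate buffer pH 7.4, preincubated 15 min at 37 °C. AAPH (12 mM final) then added and fluorescence read (ex 485/em 520 nm) for 80 min. Net AUC over blank regressed against concentration and converted to Trolox equivalents by standard curve (Trolox = 1). At least three runs.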

Assay [5] addresses T1, Amyloid-beta precursor protein. Description: Inhibition of self-mediated amyloid beta (1 to 42) (unknown origin) aggregation at 25 uM incubated for 48 hrs by thioflavin-T fluorescence assay relative to control. The method, boiled down:
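HFIP-pretreated Aβ1-42 taken up in DMSO (5 mM stock), diluted in 50 mM phosphate pH 7.4 (100 μM final). Incubated 48 h at 37 °C with or without compound at 25 μM. Samples diluted to 200 μl with 50 mM glycine-NaOH pH 8.0 and read by ThT fluorescence. Percent inhibition reported as mean ± SD.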

Assay [6] concerns the target Acetylcholinesterase (Electrophorus electricus, UniProt O42275). Description: Inhibition of electric eel AChE using acetylthiocholine iodide as substrate preincubated for 5 mins followed by substrate addition measured after 5 mins by Ellman's method.
The nature of assay [7]: Metal chelating activity assessed as compound-Cu2+ complex formation at 30 uM after 30 mins by UV-visible spectrophotometric analysis. The method, boiled down:
(§1)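 UV absorption spectra (200–500 nm) were recorded over 30 min for compound (30 μM final) alone or with CuSO4 or FeSO4 (30 μM final). The medium was 20% (v/v) ethanol/buffer: 150 mM NaCl, 20 mM HEPES, pH 7.4.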

Assay [8] in a line: Inhibition of Cu2+ induced amyloid beta (1 to 42) aggregation at 25 uM incubated for 24 hrs by Thioflavin T based fluorometric assay relative to control. In outline:
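Aβ1-42 was pretreated with HFIP, dried to a film, and held as a 5 mM DMSO stock. It was diluted in HEPES pH 6.6 with 150 μM NaCl, then incubated at 100 μM final with or without Cu2+ (100 μM final) for 48 h at 37 °C. Compounds were added at 25 μM final for 24 h at 37 °C. Samples (20 μL) were diluted to 200 μL glycine–NaOH (50 mM, pH 8.0) containing 5 μM ThT before reading fluorescence.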

In assay [9] the target is T1, Amyloid-beta precursor protein. Nature of the assay: Inhibition of self-mediated amyloid beta (1 to 42) (unknown origin) aggregation at 20 uM incubated for 48 hrs by thioflavin-T fluorescence assay relative to control. The method, boiled down:
(§2)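 HFIP-pretreated Aβ1-42 from a DMSO stock was diluted in phosphate buffer (50 mM, pH 7.4). Peptide was incubated with or without inhibitor at 10, 15, 20 or 25 μM for 48 h at 37 °C. Samples were diluted to 200 μL with glycine–NaOH (50 mM, pH 8.0) and fibrils read by ThT fluorescence. Blanks lacking Aβ were run. IC50 was derived from the four concentrations.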

The nature of assay [10]: Inhibition of Cu2+ induced amyloid beta (1 to 42) aggregation assessed as fluorescence intensity at 25 uM incubated for 24 hrs by Thioflavin T based fluorometric assay (reference value: 606.64 +/- 36.11 a.u.).
Assay [11] deals with T1, Amyloid-beta precursor protein. Description: Inhibition of self-mediated amyloid beta (1 to 42) (unknown origin) aggregation at 15 uM incubated for 48 hrs by thioflavin-T fluorescence assay relative to control. The method, boiled down: as §2
The target is the same in assay [12]. Description: Inhibition of self-mediated amyloid beta (1 to 42) (unknown origin) fibril formation assessed as appearance of sparse fibrils at 25 uM after 48 hrs by transmission electron microscopic analysis.
Assay [13] shares this target. Description: Inhibition of self-mediated amyloid beta (1 to 42) (unknown origin) aggregation at 10 uM incubated for 48 hrs by thioflavin-T fluorescence assay relative to control. The method, boiled down: as §2
Assay [14] has the same target. Nature of the assay: Inhibition of self-mediated amyloid beta (1 to 42) (unknown origin) aggregation incubated for 48 hrs by thioflavin-T fluorescence assay. In outline: as §2
Assay [15] concerns the target Acetylcholinesterase (Electrophorus electricus) (UniProt O42275). Nature of the assay: Mixed-type inhibition of electric eel AChE assessed as decreased Vmax with higher Km using varying levels of acetylthiocholine iodide as substrate pretreated for 5 mins followed by substrate addition by Lineweaver-Burk plot analysis. In outline: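 AChE kinetics by Ellman's method, with substrate varied at comparatively low concentrations. Inhibitor tested at 10, 20 and 40 nM. Inhibition type assigned from Lineweaver–Burk plots of 1/velocity versus 1/substrate.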

A short description of assay [16]: Metal chelating activity assessed as compound-Fe2+ complex formation at 30 uM after 30 mins by UV-visible spectrophotometric analysis. In outline:
as §1

T1 sequence (P05067 whole entry): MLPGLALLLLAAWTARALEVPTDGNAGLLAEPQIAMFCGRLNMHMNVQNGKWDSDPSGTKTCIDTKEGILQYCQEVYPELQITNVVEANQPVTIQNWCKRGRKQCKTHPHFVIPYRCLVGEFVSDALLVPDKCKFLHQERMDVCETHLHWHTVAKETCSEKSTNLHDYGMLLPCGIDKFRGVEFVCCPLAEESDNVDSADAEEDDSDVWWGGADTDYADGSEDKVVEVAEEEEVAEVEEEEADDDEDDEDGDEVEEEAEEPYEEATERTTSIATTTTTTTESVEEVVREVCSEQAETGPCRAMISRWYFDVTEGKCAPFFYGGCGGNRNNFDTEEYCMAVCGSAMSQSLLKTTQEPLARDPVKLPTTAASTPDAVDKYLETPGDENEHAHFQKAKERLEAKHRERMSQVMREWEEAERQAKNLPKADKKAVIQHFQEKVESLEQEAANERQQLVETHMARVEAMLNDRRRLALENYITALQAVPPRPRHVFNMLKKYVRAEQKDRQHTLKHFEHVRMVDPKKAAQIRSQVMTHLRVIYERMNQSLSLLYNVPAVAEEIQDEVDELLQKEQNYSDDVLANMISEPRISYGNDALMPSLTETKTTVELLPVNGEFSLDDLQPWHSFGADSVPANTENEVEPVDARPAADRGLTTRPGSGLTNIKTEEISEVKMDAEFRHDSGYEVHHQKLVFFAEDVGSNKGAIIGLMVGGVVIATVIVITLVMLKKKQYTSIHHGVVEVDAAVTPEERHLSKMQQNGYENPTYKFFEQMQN
Sequence of Cholinesterase (P81908 whole entry): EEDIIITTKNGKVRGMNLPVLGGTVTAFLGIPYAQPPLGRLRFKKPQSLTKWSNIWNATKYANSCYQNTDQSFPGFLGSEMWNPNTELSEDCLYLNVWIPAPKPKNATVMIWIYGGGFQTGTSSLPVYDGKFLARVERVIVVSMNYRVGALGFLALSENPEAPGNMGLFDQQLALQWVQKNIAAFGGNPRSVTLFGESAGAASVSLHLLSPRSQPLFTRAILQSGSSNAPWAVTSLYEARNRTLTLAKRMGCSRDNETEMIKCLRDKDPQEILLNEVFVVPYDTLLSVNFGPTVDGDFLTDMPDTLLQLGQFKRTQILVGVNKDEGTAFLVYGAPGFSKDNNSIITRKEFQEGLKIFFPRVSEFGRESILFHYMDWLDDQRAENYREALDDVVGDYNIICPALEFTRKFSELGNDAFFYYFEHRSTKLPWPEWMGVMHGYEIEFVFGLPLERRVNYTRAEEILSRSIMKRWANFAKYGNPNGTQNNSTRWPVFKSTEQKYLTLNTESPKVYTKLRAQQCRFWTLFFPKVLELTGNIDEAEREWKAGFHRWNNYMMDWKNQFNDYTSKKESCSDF
Sequence of Acetylcholinesterase (O42275 whole entry): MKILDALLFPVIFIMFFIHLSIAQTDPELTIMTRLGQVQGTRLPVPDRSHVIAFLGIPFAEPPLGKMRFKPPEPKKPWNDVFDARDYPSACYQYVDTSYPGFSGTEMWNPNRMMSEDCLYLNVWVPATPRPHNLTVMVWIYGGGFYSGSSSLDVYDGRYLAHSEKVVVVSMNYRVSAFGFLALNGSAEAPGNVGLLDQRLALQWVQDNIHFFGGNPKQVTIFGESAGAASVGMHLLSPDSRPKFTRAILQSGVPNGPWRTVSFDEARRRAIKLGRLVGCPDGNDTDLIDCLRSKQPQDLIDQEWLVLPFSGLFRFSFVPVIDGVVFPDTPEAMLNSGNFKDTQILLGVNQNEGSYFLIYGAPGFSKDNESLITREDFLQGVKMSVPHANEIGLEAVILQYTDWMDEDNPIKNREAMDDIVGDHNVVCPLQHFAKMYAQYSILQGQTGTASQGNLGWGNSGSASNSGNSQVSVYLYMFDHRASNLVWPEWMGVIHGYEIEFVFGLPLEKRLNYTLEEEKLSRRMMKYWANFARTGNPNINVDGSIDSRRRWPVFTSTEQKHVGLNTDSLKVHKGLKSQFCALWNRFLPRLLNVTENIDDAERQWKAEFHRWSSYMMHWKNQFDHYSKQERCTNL
Sequence of Acetylcholinesterase (Electrophorus electricus) (O42275 24-633 limits assumed): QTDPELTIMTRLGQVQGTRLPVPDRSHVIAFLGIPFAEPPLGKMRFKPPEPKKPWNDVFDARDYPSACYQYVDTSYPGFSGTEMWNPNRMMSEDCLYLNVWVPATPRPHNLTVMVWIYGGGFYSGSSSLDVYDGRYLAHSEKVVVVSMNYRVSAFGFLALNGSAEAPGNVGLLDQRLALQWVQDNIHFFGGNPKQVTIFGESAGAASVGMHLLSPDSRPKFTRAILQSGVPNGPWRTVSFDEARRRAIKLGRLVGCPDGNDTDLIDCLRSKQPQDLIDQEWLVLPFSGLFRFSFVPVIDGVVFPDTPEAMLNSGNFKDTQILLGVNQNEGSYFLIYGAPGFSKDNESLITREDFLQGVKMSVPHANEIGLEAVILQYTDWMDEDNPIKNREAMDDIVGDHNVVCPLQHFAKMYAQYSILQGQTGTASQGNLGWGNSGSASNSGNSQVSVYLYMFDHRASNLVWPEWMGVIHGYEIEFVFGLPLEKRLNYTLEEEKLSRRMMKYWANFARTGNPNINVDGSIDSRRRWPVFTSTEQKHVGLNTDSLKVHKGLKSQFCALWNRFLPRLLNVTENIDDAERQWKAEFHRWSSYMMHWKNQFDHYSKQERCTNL

Regarding `O=C(CN1CCOCC1)Nc1n[nH]c2ncccc12`, the IC50 (in general, the concentration at which inhibition is half-maximal) in assay [1] is greater than 100 µM; in [6], 0.113 µM. For the same compound, the Ratio IC50 in assay [2] was greater than 885. The Activity in assay [3] was determined as 47.4%; in [4], 0.192 µMequiv/µM. Also, in assay [5], the inhibition (commonly the change of the read-out against control, counted positive when it falls) came to 74.6%.

For `O=C(CN1CCN(CC(=O)Nc2n[nH]c3ncccc23)CC1)Nc1n[nH]c2ncccc12`, the IC50 in assay [1] is greater than 100 µM; in assay [14], 17.9 µM; in assay [6], 0.045 µM. Moreover, the result in assay [7] and in [16] was Active. For the same compound, the inhibition in assay [8] came out at 58.8%; in assay [9], 58%; in [5], 79.5%; in assay [11], 39.9%; in assay [13] it was 3.9%. For the same compound, the Ratio IC50 in assay [2] is greater than 2220. Besides, the Activity amounted to 53.8% in assay [3] and 0.283 µMequiv/µM in [4]. In assay [10], the Flu intensity stood at 250 a.u. Also, the inhibition entry in assay [12] and in [15] was “Active” each time.

On to `CCOC(=O)c1cnc2ccc(C)cc2c1N1CCN(CC(=O)Nc2n[nH]c3ncccc23)CC1`, for which the IC50 in [1] and in assay [6] was greater than 100 µM each time. Besides, the results for the Activity in assay [3] and in assay [4] were 52.1% and 0.271 µMequiv/µM, respectively. The inhibition in assay [5] was found to be 69.3%.

As to `N#Cc1cccnc1N1CCN(CC(=O)Nc2n[nH]c3ncccc23)CC1`, the half-inhibitory concentration (IC50) in assay [1] and in assay [6] was greater than 100 µM in each case. The Activity in assay [4] is 0.163 µMequiv/µM. The inhibition in [5] turned out to be 40%.

With `O=C(CN1CCCCC1)Nc1n[nH]c2ncccc12`, the half-maximal inhibitory concentration (IC50) was greater than 100 µM in assay [1] and 0.0048 µM in assay [6]. The Ratio IC50 in [2] is greater than 20800. Further, the Activity in assay [4] turned out to be 0.65 µMequiv/µM. In [5], this compound showed an inhibition of 50.6%.

As to `CCOC(=O)c1cnc2ccccc2c1N1CCN(CC(=O)Nc2n[nH]c3ncccc23)CC1`, the concentration for half-maximal inhibition (IC50) is greater than 100 µM in assay [1], 15.7 µM in [14] and greater than 100 µM in assay [6]. Also, the outcome in assay [7] and in assay [16] was Active. For the same compound, the inhibition in assay [8] turned out to be 57%; in assay [9] it was 84.1%; in assay [5], 81.7%; in [11] it was 43.8%; in [13] it was 28.6%. For the same compound, the Activity in assay [3] was found to be 61.6%; in assay [4] it was 0.274 µMequiv/µM. Also, the Flu intensity in assay [10] stood at 261 a.u. The inhibition result in [12] was “Active”.

Take `O=C(CN1CCN(c2ccnc3cc(Cl)ccc23)CC1)Nc1n[nH]c2ncccc12`: the IC50 in assay [1] is greater than 100 µM; in assay [6], 0.012 µM. Further, the Ratio IC50 in [2] was greater than 8330. Besides, in assay [4], the Activity was determined as 0.286 µMequiv/µM. This compound also registered an inhibition in assay [5] of 23.6%.

Turning to `COc1cc(/C=C/C(=O)CC(=O)/C=C/c2ccc(O)c(OC)c2)ccc1O`, the inhibition in assay [8] was 45.2%. Also, the Flu intensity in [10] is 333 a.u. Further, in assay [12], the inhibition entry was “Active”.

Take `Cc1cc(N2CCN(CC(=O)Nc3n[nH]c4ncccc34)CC2)n2ncnc2n1`: the half-inhibitory concentration (IC50) in assay [1] was greater than 100 µM; in [6], 0.022 µM. Further, the Ratio IC50 in assay [2] was greater than 4550. Moreover, in [4], the Activity was determined as 0.216 µMequiv/µM. For the same compound, the inhibition in [5] stood at 43.4%.

As to `CN1CCN(CC(=O)Nc2n[nH]c3ncccc23)CC1`, the IC50 in [1] is greater than 100 µM; in [6], 0.0049 µM. In addition, the Ratio IC50 in [2] was greater than 20400. For the same compound, the Activity in assay [4] turned out to be 0.362 µMequiv/µM. The compound further registered an inhibition in [5] of 50.9%.
